A selection: hits, their analogues and other compounds. The true share with any hit is near 2.3%.
Fh CTSL1 inh: Fasciola hepatica cathepsin L1 inhibitors, primary screen, counter-screen for PFM18AAP inhibitor project, biochemical, QFRET, fluorogenic peptide substrate; recombinant F. hepatica cathepsin L1, Z-Leu-Arg-MCA fluorescence; inhibition, % at 5.96 µM; 300,000 tested, 0.49% active; AID 1906, 2009;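 active = inhibition above the mean of all tested compounds plus 3 SD, set per screening campaign, cut at about 17% in these data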;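 also: 0% = plate median of test compound wells and 100% = 1 µM Z-Phe-Ala-diazomethylketone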
UCH37 DUB inh: inhibitors of human UCH37 deubiquitinase, primary screen, biochemical, Ub-AMC cleavage, fluorescence | Ubiquitin carboxyl-terminal hydrolase isozyme L5 (Homo sapiens), Q9Y5K5 | purified proteasome/UCH37 | inhibition, % (no concentration beside the values) | 330,000 tested, 0.33% active | AID 588478, 2011;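 active = mean inhibition over replicate wells above about 20%, limit read from the data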;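 also: 0% = compound-free wells with enzyme and 100% = wells lacking proteasome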
Target sequence (Q9Y5K5 whole entry, looked up): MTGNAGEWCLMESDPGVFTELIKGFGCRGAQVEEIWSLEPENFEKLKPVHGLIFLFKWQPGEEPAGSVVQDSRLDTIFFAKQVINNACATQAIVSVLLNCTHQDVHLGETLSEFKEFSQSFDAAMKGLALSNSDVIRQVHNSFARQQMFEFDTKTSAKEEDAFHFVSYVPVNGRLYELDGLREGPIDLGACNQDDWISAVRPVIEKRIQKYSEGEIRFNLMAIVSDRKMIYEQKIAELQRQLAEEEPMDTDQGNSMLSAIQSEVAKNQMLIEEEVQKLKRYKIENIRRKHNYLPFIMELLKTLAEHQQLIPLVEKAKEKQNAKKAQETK
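Material: Human UCH37 enzyme supplied as purified proteasome complex | Schedule: 30 min compound-proteasome preincubation then 25 min substrate reaction, room temperature | Detection: AMC fluorescence from Ub-AMC cleavage, excitation 355 nm, emission 460 nm | Benchmarks: Wells without proteasome as full block, compound-free enzyme plus substrate as uninhibited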
PP5 primary: PP5 phosphatase inhibitors, primary screen, biochemical, fluorescence | Serine/threonine-protein phosphatase 5 (Homo sapiens), P53041 | purified PP5c, OMFP substrate fluorescence | inhibition, % at 6.7 µM | 320,000 tested, 0.18% active | AID 1987, 2009;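 active = inhibition above the campaign's mean inhibition across all tested compounds plus 3 SD, cut at about 9.5% in these data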;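 also: 0% = DMSO only and 100% = 100 µM cantharidin control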
UBC13 polyUb: UBC13 polyubiquitin chain formation inhibitors, primary screen, biochemical, TR-FRET, uHTS; Ubiquitin-conjugating enzyme E2 N (Homo sapiens), P61088; inhibition, % at 20 µM; 330,000 tested, 0.47% active; AID 485273, 2010; in the data active = inhibition above about 45%, passing the limit was not always enough
Target sequence (P61088 whole entry, looked up): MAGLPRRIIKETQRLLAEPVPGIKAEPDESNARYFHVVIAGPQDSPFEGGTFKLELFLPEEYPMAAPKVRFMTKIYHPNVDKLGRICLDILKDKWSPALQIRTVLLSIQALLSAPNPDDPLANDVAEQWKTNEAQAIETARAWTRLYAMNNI
PP1 counter: PP1-alpha phosphatase inhibitors, primary screen, counter-screen for PP5 inhibitor project, biochemical, fluorescence, OMFP substrate, single point; purified PP1alpha; AID 2235, 2010; Serine/threonine-protein phosphatase PP1-alpha catalytic subunit (Homo sapiens), P62136; inhibition, % at 6.7 µM; 320,000 tested, 0.9% active;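 active = inhibition above the mean inhibition of all tested compounds plus 3 SD, computed separately for each screening campaign, cut at about 15% in these data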
PREPL inh: PREPL enzyme inhibitors, primary screen, biochemical, fluorescence polarization | 320,000 tested, 0.68% active | AID 2751, 2010 | Prolyl endopeptidase-like (Homo sapiens), Q4J6C6 | recombinant PREPL, fluorescence polarization activity-based probe | inhibition, % at 5.96 µM; in the data active = inhibition above about 43%;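 also: 0% = enzyme with DMSO and 100% = wells lacking enzyme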
* hit, by the source's call; i = inactive; / = no result given.

SMILES	Fh CTSL1 inh	UCH37 DUB inh	PP5 primary	UBC13 polyUb	PP1 counter	PREPL inh
Cc1ccc(NC(=O)CN(C)CC(=O)Nc2ccccc2Oc2ccccc2)cc1	0	1	6	-10	4	-9
CCCCc1ccc(NC(=S)Nc2ccc(Nc3ccc(OC)cc3)cc2)cc1	2	3	3	-6	4	47*
Cc1ccc(CN2CCN(C(=O)CCN3C(=O)c4ccccc4C3=O)CC2)cc1	1	20*	3	8	-3	26
CC(C)C[C@H](NC(=O)N1CC(=O)Nc2ccccc21)C(=O)N[C@H](Cc1c[nH]c2ccccc12)C(=O)O	38*	3	0	-17	-2	10
COc1ccc(/C=C/c2cccc[n+]2C)c(O)c1	4	10	1	-45	3	-1
O=C(CN(Cc1ccccc1)S(=O)(=O)c1ccc(Br)cc1)NCC1CCCO1 (stereo not given)	0	7	0	-1	3	2
COc1ccc(/C=C2\C(=O)NC(=S)N2C(=O)c2ccc(C)cc2)cc1	2	-3	0	-20	16*	-1
CC1CC(=NNC(=O)c2ccc([N+](=O)[O-])cc2)CC(C)(C)C1 (stereo not given)	/	1	/	/	/	/
Nc1ccc(O)c(C(=O)O)c1	-1	/	-2	/	1	-2
Cc1ccc2c(c1)C(=NOC(=O)c1ccc(F)cc1)CCS2	/	-5	/	/	/	/
COc1cc2c(cc1OC)C(C)N(C(=O)c1cccs1)CC2 (stereo not given)	-3	1	1	-8	-2	-15
COc1ccc(N2CCN(C(=O)C(NC(=O)c3c(F)cccc3F)C(C)C)CC2)cc1 (stereo not given)	26*	3	5	-7	-3	15
Cc1ccc(NC2=C/C(=N/S(=O)(=O)c3cccs3)c3ccccc3C2=O)cc1	60*	/	3	-70	4	5
CCC(O)CC(C(=O)NNc1ccccc1)C(=O)NNc1ccccc1 (stereo not given)	-7	30*	0	0	-8	4
O=C(Nc1ncn[nH]1)c1ccc(Cl)c(S(=O)(=O)Nc2ccc(Cl)cc2)c1	-1	0	2	-10	17*	-2
CCCCCC[N+](C)(C)CCSSCC[N+](C)(C)CCCCCC	-4	14	-1	15	-6	-8
O=C(Nc1nnc(-c2ccccn2)o1)c1cccc(Br)c1	5	8	1	-16	15*	8
COc1cccc(-c2nc(SCC(=O)Nc3nc(-c4ccccc4)c(C)s3)[nH]c(=O)c2C#N)c1	-1	6	1	-18	17*	-17
CCn1c(C(C#N)=C(O)CCc2ccccc2)nc2ccccc21	/	-98	/	/	/	/
CCn1c(SCC(=O)NN=C(C)c2ccncc2)nnc1-c1ccc(C)cc1	/	4	/	/	/	/
Cc1c(OCC(=O)N[C@@H](Cc2ccccc2)C(=O)O)ccc2c1oc(=O)c1ccccc12	-1	i	3	5	15*	9
COc1ccccc1C=NNC(=O)CSc1ccc2ccccc2n1	/	1	/	/	/	/
COc1ccc(C=NNC(=O)CNC(=O)/C=C/c2ccccc2OC)cc1	/	-10	/	/	/	/
COc1ccc(O[C@H]2C=C[C@@H](c3ccccc3)O[C@@H]2CO/N=C(\C)CCN2CCc3nc(-c4ccccc4)c(-c4ccccc4)cc3C2)cc1	1	/	2	-11	19*	16
Fc1ccc(C=NNc2nnnn2-c2ccccc2)cc1	/	6	/	/	/	/
SMILES	Fh CTSL1 inh	UCH37 DUB inh	PP5 primary	UBC13 polyUb	PP1 counter	PREPL inh
CC(=NNC(=O)c1nnn(-c2nonc2N)c1CN(C)C)c1ccco1	/	4	/	/	/	/
CCCCS(=O)(=O)/C=C\C=C/S(=O)(=O)CCCC	64*	1	4	0	0	0
ON=C(Cc1ccccn1)c1ccccc1	/	7	/	/	/	/
CC1CCCN(S(=O)(=O)c2ccc(C(=O)Nc3nnc(-c4ccco4)o3)cc2)C1 (stereo not given)	0	5	4	-26	17*	0
COc1cc(C(C)=NNC(=S)NC(C)C)cc(OC)c1OC	/	2	/	/	/	/
O=C(O)c1ccc(/C=C/c2nc3ccccc3c(=O)[nH]2)cc1	4	-2	-2	-7	-5	2
NC(=NO)c1nc(N2CCCC2)nc(N2CCCC2)n1	/	5	/	/	/	/
CCOc1ccc(N(CC(=O)NN=Cc2cccnc2)S(C)(=O)=O)cc1	/	4	/	/	/	/
O=C(Cn1cc(C(F)(F)F)ccc1=O)NN=Cc1ccc(O)cc1	/	2	/	/	/	/
CCn1c(N)nc2c1c(=O)n(C)c(=O)n2C	2	2	1	32	-2	4
COCCN(C(=O)COC(=O)C1CC1)c1c(N)n(Cc2ccccc2)c(=O)[nH]c1=O	3	1	0	-3	-6	5
O=C(c1ccccc1)c1coc2c1C(=O)c1ccccc1C2=O	20*	15	1	-48	0	17
CN(Cc1ccccc1)C(=O)c1[nH]cnc1C(=O)N[C@@H](Cc1ccccc1)C(=O)OC(C)(C)C	-4	35*	2	-5	-3	-6
COC(=O)C(=NNc1ccccc1)Sc1nnc(-c2ccc(OC)cc2)n1C	/	7	/	/	/	/
COc1cc(C=NN=C(N)c2nonc2N)cc(Br)c1OCc1ccccc1C	/	7	/	/	/	/
COc1cccc(C2C(C(=O)Nc3ccccc3)=C(C)N=c3sc(=Cc4ccc(OCC(=O)O)cc4)c(=O)n32)c1 (stereo not given)	/	10	/	/	/	/
Cn1cc(C=NNC(=O)c2cc3cc(Br)ccc3o2)c2ccccc21	/	-43	/	/	/	/
Cn1c(=O)n(C)c2cc(C=NNC(=O)c3ccc(Cl)cc3)ccc21	/	-287	/	/	/	/
Cc1ccc(C(=O)NN=C/C=C/c2ccccc2[N+](=O)[O-])cn1	/	8	/	/	/	/
C#CCOCCOCCOCCNc1nc(N2CCN(C(=O)[C@H](Cc3cc4ccccc4[nH]3)n3cc([C@@H](N)C(C)CC)nn3)CC2)nc(N2CCN(C(=O)[C@H](CCCCN)n3cc([C@@H](N)CO)nn3)CC2)n1 (stereo not given in full)	-2	4	2	110*	8	43
CN1CCN(CCCNC(=O)c2ccc(/C=C3/Sc4ccccc4N(Cc4cccc(Cl)c4)C3=O)cc2)CC1	/	-15	/	/	/	/
O=C1NCCN1C(=O)c1cccc(Cl)c1	19*	2	0	2	-1	-5
Cc1ccccc1-n1c(SCC(=O)NN=Cc2sccc2C)nc2ccccc2c1=O	/	6	/	/	/	/
CCOc1cc(N2CCOCC2)c(OCC)cc1NC(=O)COC(=O)c1cccc2ccccc12	30*	0	3	-5	-4	40
O=C(O)c1cc(N=Nc2c(O)ccc3ccccc23)cc(C(=O)O)c1	/	26*	/	/	/	/

Compound activity: PubChem BioAssay, several laboratories
